Measurements: ChEMBL document CHEMBL3352152, “Indolylmethylene benzo[h]thiazolo[2,3-b]quinazolinones: synthesis, characterization and evaluation of anticancer and antimicrobial activities” (Bioorg Med Chem Lett, 2014)

What was measured:
Pseudomonas aeruginosa [1] = assay: Antibacterial activity against Pseudomonas aeruginosa MTCC 4673 at 30 ug/ml after 24 hrs by agar well diffusion assay; assay type: functional; conditions: MTCC 4673, 24 h, read-out: IZ
Outline: (§1)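 Agar well diffusion screen against the two Gram-positive strains (S. aureus, S. pyogenes) and the two Gram-negative strains (P. aeruginosa, K. pneumoniae). Streptomycin was the reference drug. Activity was read as zone of inhibition (mm).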

Staphylococcus aureus [2] = assay: Antibacterial activity against Staphylococcus aureus MTCC 96 at 30 ug/ml after 24 hrs by agar well diffusion assay; assay type: functional; conditions: MTCC 96, 24 h, read-out: IZ
Outline: (§2)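 Agar well diffusion screen run in vitro against a bacterial panel: S. aureus and S. pyogenes (Gram-positive), P. aeruginosa and K. pneumoniae (Gram-negative). Streptomycin served as the reference standard drug.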

Streptococcus pyogenes [3] = assay: Antibacterial activity against Streptococcus pyogenes MTCC 1926 at 30 ug/ml after 24 hrs by agar well diffusion assay; assay type: functional; conditions: MTCC 1926, 24 h, read-out: IZ; outline: as §1
Klebsiella pneumoniae [4] = assay: Antibacterial activity against Klebsiella pneumoniae MTCC 109 at 30 ug/ml after 24 hrs by agar well diffusion assay; assay type: functional; conditions: MTCC 109, 24 h, read-out: IZ; outline: as §2
Aspergillus parasiticus [5] = assay: Antifungal activity against Aspergillus parasiticus MTCC 8850 at 30 ug/ml after 48 hrs by agar well diffusion method; assay type: functional; conditions: MTCC 8850, 48 h, read-out: IZ
Outline: (§3)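 Antifungal screen by agar well diffusion against C. albicans, C. glabrata, A. niger and A. parasiticus. Clotrimazole was the standard drug. Activity was recorded as zone of inhibition (ZOI, mm).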

Nakaseomyces glabratus [6] = assay: Antifungal activity against Candida glabrata MTCC3019 at 30 ug/ml after 48 hrs by agar well diffusion method; assay type: functional; conditions: MTCC3019, 48 h, read-out: IZ; outline: as §3
Aspergillus niger [7] = assay: Antifungal activity against Aspergillus niger MTCC 282 at 30 ug/ml after 48 hrs by agar well diffusion method; assay type: functional; conditions: MTCC 282, 48 h, read-out: IZ; outline: as §3
Candida albicans [8] = assay: Antifungal activity against Candida albicans MTCC 183 at 30 ug/ml after 48 hrs by agar well diffusion method; assay type: functional; conditions: MTCC 183, 48 h, read-out: IZ; outline: as §3
Streptococcus pyogenes [9] = assay: Antibacterial activity against Streptococcus pyogenes MTCC 1926 at 150 ug/ml after 24 hrs by agar well diffusion assay; assay type: functional; conditions: MTCC 1926, 24 h, read-out: IZ; outline: as §1
Pseudomonas aeruginosa [10] = assay: Antibacterial activity against Pseudomonas aeruginosa MTCC 4673 at 150 ug/ml after 24 hrs by agar well diffusion assay; assay type: functional; conditions: MTCC 4673, 24 h, read-out: IZ; outline: as §1
Nakaseomyces glabratus [11] = assay: Antifungal activity against Candida glabrata MTCC3019 at 150 ug/ml after 48 hrs by agar well diffusion method; assay type: functional; conditions: MTCC3019, 48 h, read-out: IZ; outline: as §3
HepG2 = assay: Anticancer activity against human HepG2 cells assessed as cell viability after 48 hrs by MTT microcultured tetrazolium assay; assay type: functional, cell-based; conditions: HepG2, 48 h
Outline: (§4)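 MTT-microcultured tetrazolium viability read-out in MCF-7 and HepG2 cells exposed to test samples. Surviving fraction was plotted against drug concentration to give survival curves, and IC50 was taken from these curves.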

Staphylococcus aureus [12] = assay: Antibacterial activity against Staphylococcus aureus MTCC 96 at 150 ug/ml after 24 hrs by agar well diffusion assay; assay type: functional; conditions: MTCC 96, 24 h, read-out: IZ; outline: as §1
MCF7 = assay: Anticancer activity against human MCF7 cells assessed as cell viability after 48 hrs by MTT microcultured tetrazolium assay; assay type: functional, cell-based; conditions: MCF7, 48 h; outline: as §4
Klebsiella pneumoniae [13] = assay: Antibacterial activity against Klebsiella pneumoniae MTCC 109 at 150 ug/ml after 24 hrs by agar well diffusion assay; assay type: functional; conditions: MTCC 109, 24 h, read-out: IZ; outline: as §1
Candida albicans [14] = assay: Antifungal activity against Candida albicans MTCC 183 at 150 ug/ml after 48 hrs by agar well diffusion method; assay type: functional; conditions: MTCC 183, 48 h, read-out: IZ; outline: as §3
Aspergillus niger [15] = assay: Antifungal activity against Aspergillus niger MTCC 282 at 150 ug/ml after 48 hrs by agar well diffusion method; assay type: functional; conditions: MTCC 282, 48 h, read-out: IZ; outline: as §3
Aspergillus parasiticus [16] = assay: Antifungal activity against Aspergillus parasiticus MTCC 8850 at 150 ug/ml after 48 hrs by agar well diffusion method; assay type: functional; conditions: MTCC 8850, 48 h, read-out: IZ; outline: as §3

In the case of CN[C@@H]1[C@H](O[C@H]2[C@H](O[C@H]3[C@H](O)[C@@H](O)[C@H](N=C(N)N)[C@@H](O)[C@@H]3N=C(N)N)O[C@@H](C)[C@]2(O)C=O)O[C@@H](CO)[C@H](O)[C@H]1O [STREPTOMYCIN], the zone of inhibition at 30 µg/mL (Pseudomonas aeruginosa [1]) is reported as 20 mm, the zone of inhibition at 30 µg/mL (Staphylococcus aureus [2]) is reported as 22 mm and the zone of inhibition at 30 µg/mL (Streptococcus pyogenes [3]) is reported as 21 mm. For the same compound, the zone of inhibition at 30 µg/mL (Klebsiella pneumoniae [4]) was 22 mm.

Clc1ccccc1C(c1ccccc1)(c1ccccc1)n1ccnc1 [CLOTRIMAZOLE] was tested, and the zone of inhibition at 30 µg/mL (Aspergillus parasiticus [5]) was 20 mm, the zone of inhibition at 30 µg/mL (Nakaseomyces glabratus [6]) was 22 mm and the zone of inhibition at 30 µg/mL (Aspergillus niger [7]) was 20 mm. For the same compound, the zone of inhibition at 30 µg/mL (Candida albicans [8]) was 24 mm.

With O=c1/c(=C/c2c[nH]c3ccc(Br)cc23)sc2n1C(c1ccc(Cl)cc1)C1=C(N=2)c2ccccc2CC1 (stereo not drawn) the zone of inhibition at 150 µg/mL (Streptococcus pyogenes [9]) was 8 mm, the zone of inhibition at 150 µg/mL (Pseudomonas aeruginosa [10]) was 15 mm and the zone of inhibition at 150 µg/mL (Nakaseomyces glabratus [11]) was 10 mm. For the same compound, the IC50 (HepG2) was 13.7 µM, the zone of inhibition at 150 µg/mL (Staphylococcus aureus [12]) was 13 mm and the IC50 (MCF7) was 18.9 µM. For the same compound, the zone of inhibition at 150 µg/mL (Klebsiella pneumoniae [13]) was 8 mm, the zone of inhibition at 150 µg/mL (Candida albicans [14]) was 8 mm and the zone of inhibition at 150 µg/mL (Aspergillus niger [15]) was 8 mm. It also gave a zone of inhibition at 150 µg/mL (Aspergillus parasiticus [16]) of 8 mm.
